Experimental data pooled from the literature.
Compare with care: the assays were run in different laboratories.
Read-out: cell growth or viability

| Structure (SMILES) | cell line | test | conditions | IC50 [µM] |
| --- | --- | --- | --- | --- |
| Cc1cc(C)cc(COc2cc3c(cc2OCc2cc(C)cc(C)c2)[C@H]2C[C@](O)(Cc4cn(CC56CC7CC(CC(C7)C5)C6)nn4)C[C@H](C)N2CC3)c1 | ASPC1 | MTT | – | 0.516 |
| NCc1cc2c(-c3ccccc3)n[nH]c2c(Nc2ccccc2)n1 | WI-38 | MTS | 48 h | > 10 |
| Cc1cc(C)cc(COc2cc3c(cc2OCc2cc(C)cc(C)c2)C2CC(O)(Cc4cn(CCCCCCNC(=O)CNc5ccc6c(c5)C(=O)N(C5CCC(=O)NC5=O)C6=O)nn4)CC(C)N2CC3)c1 (stereo not drawn) | ASPC1 | MTT | – | > 5 |
| NCCOc1cc(NC(=O)c2cc(OCc3c[nH]nn3)cc(C(=O)Nc3cc(OCCN)c4ccccc4n3)n2)nc2ccccc12 | WI-38 | ATP luminescence | 72 h | 39.7 |
| COC(C)(C)CCC[C@](C)(O)[C@H]1CC[C@]2(C)[C@@H]1[C@H](O)C[C@@H]1[C@@]3(C)CC[C@H](O)C(C)(C)[C@@H]3CC[C@]12C | NCI-H358 | MTT | 72 h | 19.1 |
| COc1cc(Nc2nccc(-c3cnn4nc(OC)ccc34)n2)cc(C(F)(F)F)c1 | KARPAS-299 | ATP luminescence | – | 0.2 |
| Cc1cc(C)cc(COc2cc3c(cc2OCc2cc(C)cc(C)c2)[C@H]2C[C@](O)(Cc4cn(Cc5ccc(-c6ccccc6)cc5)nn4)C[C@H](C)N2CC3)c1 | ASPC1 | MTT | – | 0.703 |
| CCN1C(=O)N(c2c(F)c(OC)cc(OC)c2F)Cc2cnc3[nH]c(CN4CCOCC4)cc3c21 | RT-4 | ATP luminescence | 96 h | 0.00503 |
| Cc1cc(C)cc(COc2cc3c(cc2OCc2cc(C)cc(C)c2)C2CC(O)(Cc4cn(CCCCCCCCCCC(=O)Nc5cccc6c5C(=O)N(C5CCC(=O)NC5=O)C6=O)nn4)CC(C)N2CC3)c1 (stereo not drawn) | ASPC1 | MTT | – | 4.8 |
| Nc1ccn([C@@H]2O[C@H](CO)[C@@H](O)C2(F)F)c(=O)n1 | HPAF-II | MTT | – | 1.45 |
| Cc1cc(C)cc(COc2cc3c(cc2OCc2cc(C)cc(C)c2)C2CC(O)(Cc4cn(CCOCCOCCOCCNC(=O)CNc5ccc6c(c5)C(=O)N(C5CCC(=O)NC5=O)C6=O)nn4)CC(C)N2CC3)c1 (stereo not drawn) | ASPC1 | MTT | – | > 5 |
| COc1cc(-c2oc3cc(O)cc(O)c3c(=O)c2O)ccc1O | RT-4 | ATP luminescence | 72 h | 34.3 |
| CC(C)C[C@H](NC(=O)[C@H](Cc1ccccc1)NC(=O)c1cnccn1)B(O)O | RERF-LC-MS | ATP luminescence | – | 0.02 |
| COc1cc(C(=O)c2c(N)sc(CCc3ccccc3)c2C)cc(OC)c1OC | Molt4/C8 | – | – | > 10 |
| O=C(Nc1cc(OCCN2CCCC2)c2ccccc2n1)c1cc(Cl)cc(C(=O)Nc2cc(OCCN3CCCC3)c3ccccc3n2)n1 | WI-38 | ATP luminescence | 72 h | 13.7 |
| Cc1cc(C)cc(COc2cc3c(cc2OCc2cc(C)cc(C)c2)C2CC(O)(Cc4cn(CCCCCCNc5ccc6c(c5)C(=O)N(C5CCC(=O)NC5=O)C6=O)nn4)CC(C)N2CC3)c1 (stereo not drawn) | ASPC1 | MTT | – | 1.23 |
| COc1ccc(C[C]2([Ti+2][C]3(Cc4ccc(OC)cc4)C=CC=C3)C=CC=C2)cc1.[Cl-].[Cl-] | CAKI-1 | XTT | 24 h | > 200 |
| CN(C)CCOc1cc(NC(=O)c2cc(Cl)cc(C(=O)Nc3cc(OCCN(C)C)c4ccccc4n3)n2)nc2ccccc12 | WI-38 | ATP luminescence | 72 h | 4 |
